Data on four molecules can be found in paper PMC4091826 (Molecular Biology of the Cell, 2014).

No end group written: not given here.

As usually defined, the koff is the rate constant with which the complex falls apart. The Kd is the constant that tells how readily two partners part at equilibrium. Broadly, the kon is the rate constant with which the complex forms. High values mean fast association, low ones slow association.

Data set [1] has as its system human mtHsp70. As to the kind of experiment: Stimulation of ATPase activity by P5 peptide, human mtHsp70. The data set is classed as biochemical. The settings on record: 250-fold molar excess of P5; Figure 1D. A digest of the protocol: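 Human mtHsp70[ATP] complexes were formed by incubating 100 μg protein with 50 μM ATP and 25 μCi [γ-32P]ATP on ice for 3 min in buffer A (25 mM HEPES-KOH pH 7.5, 100 mM KCl, 10 mM Mg(OAc)2). Complexes were isolated by Sephadex G50 (1 μM protein) and snap-frozen. Single-turnover hydrolysis was run at 25°C in buffer A, either alone (basal) or with P5 peptide.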

Data set [2] relates to human mtHsp70. The settings on record: ref Goswami et al., 2010; cited from earlier work.
The subject of data set [3] is human mtHsp70. The conditions noted are these: versus wild type; ref Goswami et al., 2010; cited from earlier work.
Data set [4] deals with human mtHsp70. As to the kind of experiment: Single-turnover basal ATPase assay, human mtHsp70. The data set is classed as biochemical. The conditions noted are these: 25°C, buffer A, versus wild type, Figure 1C. A digest of the protocol:
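Purified protein (100 μg) was loaded on ice for 3 min with 50 μM ATP and 25 μCi [γ-32P]ATP in buffer A (25 mM HEPES-KOH pH 7.5, 100 mM KCl, 10 mM Mg(OAc)2). Complexes were isolated immediately on Sephadex G50 and frozen in liquid nitrogen; they contained 1 μM protein. Hydrolysis was then run at 25°C in buffer alone, without stimulators.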

The target in data set [5] is Ssc1 E467A-D411R, purified (S. cerevisiae, UniProt P0CS90 24-654, D411R | E467A). As to the kind of experiment: fluorescence polarisation. For orientation: Fluorescence polarisation rises when a labelled molecule tumbles more slowly, as on binding a larger partner.
A further data set addresses Ssc1 D411R, purified (S. cerevisiae, UniProt P0CS90 24-654, D411R). As to the kind of experiment: fluorescence polarisation.
Data set [6] concerns the target human mtHsp70, wild type, hexahistidine-tagged, purified (human, UniProt P38646 47-679). As to the kind of experiment: fluorescence polarisation.
Data set [7] addresses T1, Ssc1 E467A, hexahistidine-tagged, purified (S. cerevisiae, UniProt P0CS90 24-654, E467A). Kind of data set: fluorescence polarisation.
The target in data set [8] is T2, Ssc1 (yeast mtHsp70), wild type, hexahistidine-tagged, purified (S. cerevisiae, UniProt P0CS90 24-654). Kind of data set: fluorescence polarisation.
For data set [9], the target named is T1, Ssc1 E467A, hexahistidine-tagged, …. Kind of data set: fluorescence polarisation. This is another data set of the same source.
The target in data set [10] is T2, Ssc1 (yeast mtHsp70), wild type, …. As to the kind of experiment: fluorescence polarisation. This is another data set of the same source.
Target sequence in this assay (P0CS90 24-654): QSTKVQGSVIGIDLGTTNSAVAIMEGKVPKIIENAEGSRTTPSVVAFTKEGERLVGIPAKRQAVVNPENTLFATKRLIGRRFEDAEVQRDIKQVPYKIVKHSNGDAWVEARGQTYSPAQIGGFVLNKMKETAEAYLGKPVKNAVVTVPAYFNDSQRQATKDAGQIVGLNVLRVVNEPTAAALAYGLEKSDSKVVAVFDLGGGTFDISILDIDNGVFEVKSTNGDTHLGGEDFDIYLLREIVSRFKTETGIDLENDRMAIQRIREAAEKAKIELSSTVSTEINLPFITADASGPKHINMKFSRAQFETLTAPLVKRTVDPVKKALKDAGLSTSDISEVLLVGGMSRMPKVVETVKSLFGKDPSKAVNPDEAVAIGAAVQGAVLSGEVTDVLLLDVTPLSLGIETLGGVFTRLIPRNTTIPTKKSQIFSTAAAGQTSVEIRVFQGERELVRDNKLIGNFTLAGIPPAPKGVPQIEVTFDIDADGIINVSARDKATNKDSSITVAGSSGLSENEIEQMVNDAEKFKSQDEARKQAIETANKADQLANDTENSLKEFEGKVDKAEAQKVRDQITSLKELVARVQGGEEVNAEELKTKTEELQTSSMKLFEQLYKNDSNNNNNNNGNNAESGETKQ
Data set [11] addresses T1, Ssc1 E467A, hexahistidine-tagged, …. Kind of data set: fluorescence polarisation. This is another data set of the same source.
The target in data set [12] is T2, Ssc1 (yeast mtHsp70), wild type, …. As to the kind of experiment: fluorescence polarisation. The source holds these as a separate data set.
Another data set concerns Hsp60. As to the kind of experiment: Hsp60 precursor accumulation assay. Format: cell-based, S. cerevisiae. The settings on record: shift to 37°C for 2 h, immunoblot; Figure 6B. In short, it runs like this:
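Yeast strains were grown in YPD at 28°C to early log phase, then shifted to 37°C for 2 h. Cells equivalent to 2 OD A600 were taken before and after the shift and lysed in 0.1 N NaOH. Whole-cell extracts were run on SDS–PAGE and immunoblotted for Hsp60 to detect its precursor (p) and mature (m) forms.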
Background: A western blot detects proteins with antibodies after separation by electrophoresis.

The next data set has as its system mitochondrial mass. As to the kind of experiment: Mitochondrial mass estimation by 10-N-nonyl acridine orange flow cytometry. Format: cell-based, S. cerevisiae. The conditions noted are these: in comparison to wild type; Figure 6E. In short, it runs like this: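 Per strain, cells equal to 0.2 OD at A600 were stained with 10-N-nonyl acridine orange, a cardiolipin-binding dye, and analysed by flow cytometry to estimate total mitochondrial mass.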

The subject of a further data set is Cytb2(47)-DHFR. Kind of data set: In vitro import kinetics of Cytb2. The data set is classed as biochemical, S. cerevisiae. The settings on record: isolated mitochondria, 37°C preincubation; Figure 6, C and D. A digest of the protocol:
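Saturating purified precursor plus 8 mM each ATP and NADH added. Time points stopped with valinomycin, then proteinase K (quenched with PMSF). Anti-DHFR immunoblot; intermediate form plotted over time, maximum wild-type import set as 100%.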

Data set [13] concerns fluorescein-labeled P5 peptide (F-P5). Kind of data set: Fluorescence anisotropy equilibrium binding of F-P5 peptide to Ssc1 proteins. The conditions noted are these: F-P5, versus wild type.
The test system of data set [14] is Ssc1. As to the kind of experiment: Limited proteolytic cleavage by trypsin. The data set is classed as biochemical, S. cerevisiae. The settings on record: 1:100 (wt/wt) trypsin, 25°C, SDS-PAGE.
Data set [15] deals with Ssc1. Kind of data set: ATP-induced substrate release by fluorescence anisotropy, Ssc1. The data set is classed as biochemical, S. cerevisiae. The settings on record: 2.5 mM ATP, 5 μM Ssc1[F-P5], anisotropy decrease up to 5 min.
The next data set deals with yeast cells. As to the kind of experiment: Growth phenotype. Format: cell-based, S. cerevisiae. The settings on record: minimal medium or 5-FOA medium, serial dilutions.
Data set [16] deals with Ssc1. Kind of data set: Single-turnover basal ATPase assay, Ssc1. The data set is classed as biochemical, S. cerevisiae. The settings on record: 25°C, buffer A, versus wild type.
Another data set concerns Tim44. As to the kind of experiment: Coimmunoprecipitation of Ssc1 with Tim44. Format: binding, S. cerevisiae. The settings on record: mitochondrial lysates, anti-Ssc1, presence or absence of 1 mM ATP; Figure 6A.

Chain of human mtHsp70, wild type, hexahistidine-tagged, purified (P38646 47-679): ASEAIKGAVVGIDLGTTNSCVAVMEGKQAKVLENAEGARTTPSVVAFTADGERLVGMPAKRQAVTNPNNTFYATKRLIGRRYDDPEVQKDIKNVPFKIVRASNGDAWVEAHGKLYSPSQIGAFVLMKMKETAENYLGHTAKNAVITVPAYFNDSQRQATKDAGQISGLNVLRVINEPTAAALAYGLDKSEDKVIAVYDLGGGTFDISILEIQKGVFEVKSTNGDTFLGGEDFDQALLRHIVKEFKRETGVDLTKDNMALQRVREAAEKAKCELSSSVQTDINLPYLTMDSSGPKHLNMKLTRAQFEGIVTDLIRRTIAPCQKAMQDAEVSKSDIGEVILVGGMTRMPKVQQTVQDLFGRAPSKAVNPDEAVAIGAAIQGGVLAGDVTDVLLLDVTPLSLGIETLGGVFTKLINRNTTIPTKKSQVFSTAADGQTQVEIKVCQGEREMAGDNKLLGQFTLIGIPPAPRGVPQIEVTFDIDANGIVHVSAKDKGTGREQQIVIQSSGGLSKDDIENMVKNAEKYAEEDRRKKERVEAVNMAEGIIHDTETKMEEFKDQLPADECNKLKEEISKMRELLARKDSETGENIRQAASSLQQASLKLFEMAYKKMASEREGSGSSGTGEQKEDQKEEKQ

mtHsp70G489E: in the data set with human mtHsp70 [1], the “stimulation of ATPase activity by P5 substrate peptide, in words” value is “marked decrease in stimulation of ATPase activity by P5 substrate peptide”. In the data set on human mtHsp70 [2], the “loss in stimulation of ATPase activity by peptide substrates” value was 70%. Also, the “elevated basal rate of ATP hydrolysis” value in the data set with human mtHsp70 [3] is on record as “fivefold elevated”.
With mtHsp70Q488A, in the data set with human mtHsp70 [1], the “stimulation of ATPase activity by P5 substrate peptide, in words” value is on record as “marked decrease in stimulation of ATPase activity by P5 substrate peptide”. Also, the “fold enhancement in basal ATPase activity” value in the data set on human mtHsp70 [4] was 2.75 fold.

B1: fluorescein-labeled P5 peptide (peptide)
peptide: CALLLSAPRR
modifications: also: fluorescein label, position not given here
As for B1, the binding result is listed as “binds” in data set [5]; “binds” in the data set with Ssc1 D411R, purified; “binds” in data set [6]. For the same molecule, the off-rate (koff) in [7] worked out at 0.0039 ± 0.000131 s⁻¹; in data set [8], 0.0023 ± 3.47e-05 s⁻¹. For the same molecule, the Kd stood at 1750 ± 269 nM in data set [9] and 200 ± 37 nM in data set [10]. Besides, the on-rate (kon) in data set [11] was 3400 M⁻¹ s⁻¹; in data set [12], 14000 M⁻¹ s⁻¹.

B2: E467A (protein)
chain: QSTKVQGSVIGIDLGTTNSAVAIMEGKVPKIIENAEGSRTTPSVVAFTKEGERLVGIPAKRQAVVNPENTLFATKRLIGRRFEDAEVQRDIKQVPYKIVKHSNGDAWVEARGQTYSPAQIGGFVLNKMKETAEAYLGKPVKNAVVTVPAYFNDSQRQATKDAGQIVGLNVLRVVNEPTAAALAYGLEKSDSKVVAVFDLGGGTFDISILDIDNGVFEVKSTNGDTHLGGEDFDIYLLREIVSRFKTETGIDLENDRMAIQRIREAAEKAKIELSSTVSTEINLPFITADASGPKHINMKFSRAQFETLTAPLVKRTVDPVKKALKDAGLSTSDISEVLLVGGMSRMPKVVETVKSLFGKDPSKAVNPDEAVAIGAAVQGAVLSGEVTDVLLLDVTPLSLGIETLGGVFTRLIPRNTTIPTKKSQIFSTAAAGQTSVEIRVFQGARELVRDNKLIGNFTLAGIPPAPKGVPQIEVTFDIDADGIINVSARDKATNKDSSITVAGSSGLSENEIEQMVNDAEKFKSQDEARKQAIETANKADQLANDTENSLKEFEGKVDKAEAQKVRDQITSLKELVARVQGGEEVNAEELKTKTEELQTSSMKLFEQLYKNDSNNNNNNNGNNAESGETKQ
Turning to B2, the “Hsp60 precursor accumulation, in words” value with Hsp60 is given as “significant levels of Hsp60 precursor form as compared with wild type”. The “reduction in mitochondrial mass” value in the data set with mitochondrial mass is on record as 30%. Also, in the data set on Cytb2(47)-DHFR, the “rate of precursor translocation into mitochondria, in words” value is on record as “impairment in translocation rate”. For the same molecule, the “fold reduced affinity for the substrate vs wild type” value in [13] is listed as approximately 8.6 fold. In addition, in the data set with Ssc1 [14], the “trypsin cleavage pattern, in words” value was “the 30-kDa bands were very unstable and rapidly degraded further into smaller-sized fragments”. Also, in the data set on Ssc1 [15], the “substrate (peptide) release upon ATP addition” value is approximately 38%. The “growth phenotype, in words” value with yeast cells is “viable at 30 °C but displayed temperature sensitivity at 34 and 37 °C”. In the data set with Ssc1 [16], the “fold increase in basal ATPase activity” value was determined as 4.85 fold. Moreover, in the data set on Tim44, the “interaction with Tim44, in words” value was “interacted negligibly with Tim44 even in the absence of ATP”.
